Laboratory results published in ChEMBL document CHEMBL4680257, “Discovery of novel NF-кB inhibitor based on scaffold hopping: 1,4,5,6,7,8-hexahydropyrido[4,3-d]pyrimidine” (Eur J Med Chem, 2020).

Experiments:
[1] = Cytotoxicity against human HHL-5 cells assessed as reduction in cell viability incubated for 24 hrs by MTT assay; format: cell-based; conditions: HHL-5, 24 h
In short: (§1)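 Cells kept at 37 °C in 5% CO₂. HepG2 grown in DMEM with 10% serum; HHL-5, LO2 and SMMC-7721 in 1640 medium with 10% serum. Seeded, grown 24 h, then exposed 24 h to 10, 5, 2.5, 1.25, 0.625 and 0.3125 µg/mL. MTT (5 mg/mL) added for 4 h at 37 °C; formazan dissolved in DMSO, OD read at 570 nm. IC50 averaged from three replicates.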

HepG2 = assay: Cytotoxicity against human HepG2 cells assessed as reduction in cell viability incubated for 24 hrs by MTT assay; format: functional, cell-based; conditions: HepG2, 24 h; in short: as §1
L02 = assay: Cytotoxicity against human L02 cells assessed as reduction in cell viability incubated for 24 hrs by MTT assay; format: cell-based; conditions: L02, 24 h; in short: as §1
RAW264.7 [2] = assay: Antiinflammatory activity against mouse RAW264.7 cells assessed as LPS-induced TNF-alpha at 5 uM pretreated for 2 hrs followed by LPS stimulation and measured after 22 hrs by ELISA (reference value: 0 %); format: functional; conditions: time 24 hrs
RAW264.7 [3] = assay: Antiinflammatory activity against mouse RAW264.7 cells assessed as LPS-induced IL-6 at 5 uM pretreated for 2 hrs followed by LPS stimulation and measured after 22 hrs by ELISA relative to control (reference value: 0 %); format: functional; conditions: time 24 hrs
RAW264.7 [4] = assay: Cytotoxicity against mouse RAW264.7 cells assessed as reduction in cell viability at 5 uM incubated for 24 hrs by MTT assay; format: cell-based; conditions: raw264.7, 24 h
SMMC-7721 = assay: Cytotoxicity against human SMMC-7721 cells assessed as reduction in cell viability incubated for 24 hrs by MTT assay; format: functional, cell-based; conditions: SMMC-7721, 24 h; in short: as §1
RAW264.7 [5] = assay: Antiinflammatory activity against mouse RAW264.7 cells assessed as LPS-induced IL-6 at 30 uM pretreated for 2 hrs followed by LPS stimulation and measured after 22 hrs by ELISA (reference value: 0 %); format: functional; conditions: time 24 hrs
In short: (§2)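 Mouse RAW264.7 macrophages were pretreated with compound for 2 h, then stimulated with LPS (1.0 µg/mL) for 22 h. Culture medium was centrifuged at 1000 rpm for 10 min, and secreted TNF-α and IL-6 were each quantified by ELISA kit. Inhibition rates are means of three replicates.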

RAW264.7 [6] = assay: Antiinflammatory activity against mouse RAW264.7 cells assessed as LPS-induced TNF-alpha at 30 uM pretreated for 2 hrs followed by LPS stimulation and measured after 22 hrs by ELISA (reference value: 0 %); format: functional; conditions: time 24 hrs; in short: as §2

| Structure (SMILES) | IC50 [1] | IC50 (HepG2) | IC50 (L02) | inhibition at 5 µM (RAW264.7 [2]) | inhibition at 5 µM (RAW264.7 [3]) | Activity (RAW264.7 [4]) | IC50 (SMMC-7721) | inhibition at 30 µM (RAW264.7 [5]) | inhibition at 30 µM (RAW264.7 [6]) |
| --- | --- | --- | --- | --- | --- | --- | --- | --- | --- |
| Cl.NC1=NC(c2ccc(F)cc2)C2=C(N1)/C(=C/c1ccc(F)cc1)CN(S(=O)(=O)c1ccccc1)C2 (stereo unspecified) | 11.5 µM | 9.5 µM | 9.9 µM | 33.5% | 39.8% | Non-Toxic | 8 µM | – | – |
| Cl.NC1=NC(c2ccc(F)cc2)C2=C(N1)/C(=C/c1ccc(F)cc1)CN(S(=O)(=O)c1ccc(F)cc1)C2 (stereo unspecified) | 11.1 µM | 4.1 µM | 13.3 µM | 72.3% | 71.4% | Non-Toxic | 17.1 µM | – | – |
| Cc1ccc(S(=O)(=O)N2CC3=C(NC(N)=NC3c3ccccc3F)/C(=C/c3ccccc3F)C2)cc1.Cl (stereo unspecified) | 9.6 µM | 13.1 µM | 11.5 µM | 44% | 56.8% | Non-Toxic | 7.3 µM | – | – |
| Cl.NC1=NC(c2ccccc2F)C2=C(N1)/C(=C/c1ccccc1F)CN(S(=O)(=O)c1ccc([N+](=O)[O-])cc1)C2 (stereo unspecified) | 10.7 µM | 11.9 µM | 12.4 µM | 72.7% | 79.6% | Non-Toxic | 5.7 µM | – | – |
| Cl.NC1=NC(c2ccc(F)cc2)C2=C(N1)/C(=C/c1ccc(F)cc1)CN(S(=O)(=O)c1ccc([N+](=O)[O-])cc1)C2 (stereo unspecified) | 10.3 µM | 9.4 µM | 12.5 µM | 65.9% | 66.8% | Non-Toxic | 19.1 µM | – | – |
| Cl.NC1=NC(c2ccccc2F)C2=C(N1)/C(=C/c1ccccc1F)CN(S(=O)(=O)c1ccc(Cl)cc1)C2 (stereo unspecified) | 9.1 µM | 12.2 µM | 11.5 µM | 83% | 81.5% | Non-Toxic | 4.9 µM | – | – |
| Cl.NC1=NC(c2ccc(F)cc2)C2=C(N1)/C(=C/c1ccc(F)cc1)CN(S(=O)(=O)c1ccc(Cl)cc1)C2 (stereo unspecified) | 27.1 µM | 7.6 µM | 16.7 µM | 48.4% | 54.8% | Non-Toxic | 12 µM | – | – |
| CC(=O)Nc1ccc(S(=O)(=O)N2CC3=C(NC(N)=NC3c3ccccc3F)/C(=C/c3ccccc3F)C2)cc1.Cl (stereo unspecified) | 22.1 µM | 11.8 µM | 11.2 µM | 67.6% | 61.6% | Non-Toxic | 8.6 µM | – | – |
| S=C(S)N1CCCC1 [PYRROLIDINE DITHIOCARBAMATE] | – | – | – | – | – | – | – | 56.9% | 66.5% |
| Cl.NC1=NC(c2ccccc2F)C2=C(N1)/C(=C/c1ccccc1F)CN(S(=O)(=O)c1ccc(C(F)(F)F)cc1)C2 (stereo unspecified) | 20.8 µM | 3.9 µM | 22 µM | 84.4% | 82.3% | Non-Toxic | 3.5 µM | – | – |
| Cl.N#Cc1ccc(S(=O)(=O)N2CC3=C(NC(N)=NC3c3ccc(F)cc3)/C(=C/c3ccc(F)cc3)C2)cc1 (stereo unspecified) | 26.7 µM | 11.7 µM | 18.6 µM | 45.9% | 51.1% | Non-Toxic | 42.7 µM | – | – |
| Cl.NC1=NC(c2cccc(F)c2)C2=C(N1)/C(=C/c1cccc(F)c1)CN(S(=O)(=O)c1ccc(Cl)cc1)C2 (stereo unspecified) | 12 µM | 15 µM | 15.1 µM | 57.7% | 75.9% | Non-Toxic | 5.5 µM | – | – |
| Cc1ccc(S(=O)(=O)N2CC3=C(NC(N)=NC3c3cccc(F)c3)/C(=C/c3cccc(F)c3)C2)cc1.Cl (stereo unspecified) | 23.2 µM | 11.7 µM | 11.2 µM | 40.5% | 46.7% | Non-Toxic | 11.7 µM | – | – |
| Cc1ccc(S(=O)(=O)N2CC3=C(NC(N)=NC3c3ccc(F)cc3)/C(=C/c3ccc(F)cc3)C2)cc1.Cl (stereo unspecified) | 32.7 µM | 4.5 µM | 17.7 µM | 61.8% | 60.1% | Non-Toxic | 4.3 µM | – | – |
| Cl.NC1=NC(c2cccc(F)c2)C2=C(N1)/C(=C/c1cccc(F)c1)CN(S(=O)(=O)c1ccccc1)C2 (stereo unspecified) | 11.3 µM | 3.7 µM | 37.8 µM | 54% | 56.3% | Non-Toxic | 12.8 µM | – | – |
| Cl.NC1=NC(c2ccccc2F)C2=C(N1)/C(=C/c1ccccc1F)CN(S(=O)(=O)c1ccccc1)C2 (stereo unspecified) | 9.9 µM | 9.9 µM | 11.2 µM | 46.9% | 40.5% | Non-Toxic | 8.5 µM | – | – |
| Cl.NC1=NC(c2cccc(F)c2)C2=C(N1)/C(=C/c1cccc(F)c1)CN(S(=O)(=O)c1ccc(F)cc1)C2 (stereo unspecified) | 12.9 µM | 12.4 µM | 18.8 µM | 71.6% | 74.9% | Non-Toxic | 4.8 µM | – | – |
| Cl.NC1=NC(c2cccc(F)c2)C2=C(N1)/C(=C/c1cccc(F)c1)CN(S(=O)(=O)c1ccc([N+](=O)[O-])cc1)C2 (stereo unspecified) | 30.5 µM | 30.6 µM | 42.4 µM | 58.8% | 78.5% | Non-Toxic | 12.3 µM | – | – |
